# Assay outcomes deposited in PubChem by several laboratories.
# Only some compounds are listed: those with a hit (about 1.4% of all), similar ones and a draw of the others.
# Fh CTSL1 inh: counter-screen for PFM18AAP inhibitors: inhibitors of F. hepatica cathepsin L1. recombinant F. hepatica cathepsin L1, Z-Leu-Arg-MCA fluorescence. inhibition, % at 5.96 µM. 300,000 tested, 0.49% active;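 active = inhibition above the mean of all tested compounds plus 3 SD, set per screening campaign, cut at about 17% in these data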;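 note: 0% = plate median of test compound wells and 100% = 1 µM Z-Phe-Ala-diazomethylketone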
# FXIIa inh: inhibitors of human coagulation factor XIIa; P00748; AID 800; 220,000 tested, 0.3% active; purified FXIIa, Boc-QGR-AMC fluorogenic substrate, 2 h; inhibition, % at 5 µM; in the data active = inhibition above about 40%;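 note: 0% = enzyme with no compound and 100% = blank without enzyme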
# FXIa inh: blocks human coagulation factor XIa protease activity | P03951 | purified FXIa, Boc-Glu-Ala-Arg-AMC fluorogenic substrate | inhibition, % at 5 µM | 220,000 tested, 0.14% active | AID 798;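 active = inhibition of at least 40%; inactive = inhibition below 40%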;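 note: fluorescence of freed AMC excited at 355 nm; 0% = enzyme without compound and 100% = no enzyme blank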
# Rce1 inh: inhibitors of yeast Ras-converting enzyme; yeast membranes, quenched prenylated peptide cleavage fluorescence; calls only; 290,000 tested, 0.27% active; Q03530;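 active = fall in fluorescence gain of 50% or more versus controls, with final raw signal at or below 3038400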;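 note: plate controls were neutral control wells for no effect and wells lacking membranes for full effect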
# Target sequence (Q03530 whole entry, looked up): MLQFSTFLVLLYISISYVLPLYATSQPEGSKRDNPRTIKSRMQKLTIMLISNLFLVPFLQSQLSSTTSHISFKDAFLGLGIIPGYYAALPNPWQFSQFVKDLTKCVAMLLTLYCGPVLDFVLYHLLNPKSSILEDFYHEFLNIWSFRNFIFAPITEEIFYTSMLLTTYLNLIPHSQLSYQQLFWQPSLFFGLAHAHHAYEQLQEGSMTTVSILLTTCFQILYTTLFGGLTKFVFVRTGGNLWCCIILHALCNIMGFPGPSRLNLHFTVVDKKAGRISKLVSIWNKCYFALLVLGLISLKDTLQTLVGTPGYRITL
# Thrombin inh: inhibitors of human thrombin. alpha-thrombin, Boc-VPR-AMC fluorogenic substrate cleavage. AID 1046. inhibition, % at 5 µM. 220,000 tested, 0.26% active;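 active = inhibition at or above 40%; inactive = inhibition below 40%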;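 note: 0% = enzyme with no compound and 100% = wells without enzyme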
#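 signal = AMC fluorescence, 355/460 nm | material = human alpha-thrombin enzyme | control set = enzyme without compound as high, wells lacking enzyme as low | times = reaction at room temperature | read-out basis = percent inhibition scaled between no-compound controls and no-enzyme blanks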
# KLK5 inh: inhibitors of human kallikrein 5 | Q9Y337 | AID 873 | recombinant hK5, fluorogenic AMC substrate cleavage | inhibition, % at 5 µM | 210,000 tested, 0.59% active;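 active = inhibition of 40% or more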;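 note: 0% = enzyme controls without compound and 100% = no-enzyme blanks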
# Target sequence (Q9Y337 67-293 limits assumed): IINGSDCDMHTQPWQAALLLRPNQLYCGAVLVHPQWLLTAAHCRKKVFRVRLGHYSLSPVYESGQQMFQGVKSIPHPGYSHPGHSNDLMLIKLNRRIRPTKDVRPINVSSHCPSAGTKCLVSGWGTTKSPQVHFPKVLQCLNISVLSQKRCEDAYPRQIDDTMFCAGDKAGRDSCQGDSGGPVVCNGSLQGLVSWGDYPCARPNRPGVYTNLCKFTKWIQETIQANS
# * hit, by the source's call; i = inactive; . = not tested or not shown; + = active, no number.
SMILES,Fh CTSL1 inh,FXIIa inh,FXIa inh,Rce1 inh,Thrombin inh,KLK5 inh
C=CCNc1oc(/C=C/c2ccccc2)nc1C#N,4.0,-71.1,-45.3,+,-21.9,-495.5
O=C(CCNS(=O)(=O)c1ccc(Br)cc1)NCCc1ccc(Cl)cc1,-3.7,.,.,i,.,.
Cc1ccnc(NC(=O)c2ccc([N+](=O)[O-])o2)c1,1.4,10.1,12.2,i,100.9*,19.8
O=C(N/N=C/c1cccnc1)c1ccccc1OCc1ccc(Cl)cc1,-3.7,7.0,1.6,i,2.5,4.4
CCOC(=O)C(C(=O)OCC)N(C#N)c1nc(SC)nc(N(C)C)n1,85.6*,-1.5,-0.1,i,-3.1,9.4
COc1cccc(C(=O)NNC(=O)Cc2ccc([N+](=O)[O-])cc2)c1,-0.8,-7.9,-11.1,i,44.1*,10.5
COc1ccc(Oc2ccccc2/C=C/C(=O)O)cc1,-1.7,13.8,2.0,i,0.3,-5.3
C#CC(=O)N(c1cc(OC)ccc1OC)C(C(=O)NC1CCCC1)c1cccs1 (stereo unspecified),34.2*,12.3,0.9,i,7.9,1.4
CCc1ccc(OCc2nnc(NC(=O)c3cccs3)s2)cc1,1.0,-0.5,-7.0,i,-0.6,-6.6
Cc1ccc(OCc2nnc(SCC(=O)O)n2-c2ccccc2)cc1,5.6,.,.,i,.,.
Cc1cc(C)n2cc(CSCc3ccco3)nc2n1,-0.5,-2.4,-6.8,i,-7.2,0.0
C/C(=N\NC(=S)NC1CCCCC1)c1cccc(Br)c1,-0.9,-5.7,-7.8,i,51.4*,21.0
CC(=O)n1nc(-c2ccccc2)nc1NCc1ccc(N(C)C)cc1,7.5,-7.0,-6.0,i,61.1*,-23.9
Cc1ccc(C(=O)Nc2ccc3c(c2)CCC3)o1,-2.1,22.7,18.6,i,11.5,84.3*
COc1ccc(-n2nc(C(=O)NCC(=O)NCc3ccc(F)cc3)c3ccccc3c2=O)cc1,6.8,.,.,+,.,.
Cc1ccc(S(=O)(=O)N2CCOCC2)cc1C(=O)NCC1CCCO1 (stereo unspecified),28.1*,.,.,i,.,.
CCCCn1c(NCc2cccs2)nc2ccccc21,-4.7,-0.9,1.3,i,-3.4,-5.6
Cc1cc(C)n2cc(CSC3=NCCS3)nc2n1,9.0,1.7,-8.3,+,-4.3,-2.0
COc1cccc(C2CC(c3cccs3)=NN2C(=O)CSc2nc3c(cnn3-c3ccc(F)cc3)c(=O)[nH]2)c1OC (stereo unspecified),-2.6,28.5,20.8,+,2.0,-2.5
Cc1ccc(S(=O)(=O)N2CCCCC2)cc1C(=O)NCCCN1CCOCC1,-1.2,.,.,i,.,.
CCOC(=O)Cn1c(=O)oc2cc(S(=O)(=O)NCCc3ccc(C)cc3)ccc21,-1.2,18.1,21.5,i,56.9*,57.8*
Cc1ccc(NC2=NC3(CCCCC3)N=C(N)N2)c(C)c1,-1.9,12.8,45.5*,.,1.8,37.3
COc1cccc(C(=O)NNC(=O)CCC(=O)O)c1,-0.4,-0.7,-8.3,i,-8.2,-8.3
CC(C)(C)NC(=O)Nc1nnc(SCC(=O)NC2CCCCC2)s1,12.2,.,.,i,.,.
Cc1cccc(OCC(O)CN2CC3(C)CC2CC(C)(C)C3)c1 (stereo unspecified),-2.1,11.7,64.0*,i,3.0,-9.9
SMILES,Fh CTSL1 inh,FXIIa inh,FXIa inh,Rce1 inh,Thrombin inh,KLK5 inh
COc1ccc([N+](=O)[O-])cc1N(CC(=O)NCC1CCCO1)S(C)(=O)=O (stereo unspecified),2.6,5.7,-6.9,i,-1.7,-14.8
CCN1CCN(C(=O)Nc2ccccc2OC)CC1,-0.5,11.2,3.6,.,30.6,82.5*
Cc1ccccc1N(C(=O)Cc1cccs1)C(C(=O)NCC1CCCO1)c1cccnc1 (stereo unspecified),2.5,-2.1,-10.8,i,-7.0,39.5
O=c1[nH]c(N2CCCCC2)nc2ncn(Cc3ccccc3)c12,-1.9,9.0,5.8,i,0.5,3.3
CCN(CC)C(=O)c1sc(NC(=O)Cc2ccc(OC)cc2)c(C#N)c1C,-1.1,12.9,0.6,i,6.5,3.6
C=CCOC(=O)C(C#N)c1nc2ccccc2nc1N1CCN(Cc2ccccc2)CC1 (stereo unspecified),2.0,-8.2,3.0,i,6.3,45.6*
Cc1ccc(C)c(N2CCN(S(=O)(=O)c3ccc4c(c3)CCC(=O)N4)CC2)c1,.,2.2,-5.0,i,-3.6,5.7
O=C(c1cccc(Cl)c1)N1CCN(C2CCCCC2)CC1,25.2*,.,.,i,.,.
CCNC(=S)N1CCC(NC(=O)c2ccco2)CC1,0.0,5.0,-0.9,i,2.4,-2.0
O=C(c1ccccc1)N1N=C(c2ccccc2)CC1c1ccccc1 (stereo unspecified),6.0,.,.,i,.,.
CC(C)OC(=O)c1cccc(NC(=O)CSc2nnc(N)s2)c1,-0.8,102.8*,33.6,i,18.1,36.6
CCOc1ccc(-c2c(C(=O)N/N=C/c3c[nH]c4ccccc34)nnn2-c2nonc2N)cc1,7.7,.,.,i,.,.
Cc1nc(CN2CCCCC2)cc(=O)[nH]1,-0.3,10.0,-0.7,i,-4.6,2.6
CC1(c2ccncc2)Nc2ccccc2-c2nc3ccccc3n21 (stereo unspecified),1.3,-2.4,-1.2,+,3.6,-32.5
CC(=O)OC1=C(O)C(=O)c2ccccc2C1=O,-0.7,.,.,+,.,.
CCN(CC)S(=O)(=O)c1ccc(OC)c(NS(=O)(=O)c2ccc(F)cc2)c1,-2.9,27.9,16.2,i,22.7,42.4*
Cc1ccc(C(=O)N(c2ccccc2)C2CC(C)N(C(=O)c3ccco3)c3ccccc32)cc1 (stereo unspecified),0.5,5.2,4.7,i,-1.7,1.4
O=C(CCl)NCc1cc(-c2ccc(Cl)cc2)no1,34.6*,9.2,-1.6,.,1.6,5.6
COc1ccc(OC)c(NC(=O)NNS(=O)(=O)c2ccc(C)cc2C)c1,2.7,.,.,i,.,.
Brc1cccc(-c2cnco2)c1,18.3*,12.8,3.5,i,3.6,.
CN(CCC1CCOCC1)C(=O)c1cc(COc2c(F)cccc2F)on1,3.1,.,.,i,.,.
COc1cccc(C(=O)C2CN(c3ccccc3)CC2c2ccc(Cl)cc2)c1 (stereo unspecified),-4.8,6.5,-1.5,i,1.0,2.9
O=C(Nc1cc(Cl)cc(Cl)c1)c1cnn2cccnc12,-0.9,17.9,11.5,i,24.3,68.8*
Cc1ccc(C(=O)Nc2ccc(S(=O)(=O)NC3=NCCCCC3)cc2)c(C)c1,3.5,.,.,i,.,.
O=c1[nH]c(N2CCOCC2)cc2ccccc12,55.9*,.,.,i,.,.
Cc1ccc(C(=O)Nc2cccnc2Oc2ccc(Cl)cc2)cc1,-1.1,1.7,1.0,i,-4.6,-1.7
COc1ccccc1/C=C(/C#N)C(=O)O,.,-2.8,-5.3,i,-16.4,-6.2
COc1ccc(S(=O)(=O)Nc2ccccc2C(=O)NC(C)(C)C)cc1OC,-1.2,16.4,0.4,i,2.3,-2.1
CC(C)(C)c1ccc(-c2cnco2)cc1,-0.1,8.8,-9.9,i,-1.4,.
